Measured values reported in ChEMBL document CHEMBL4368858, “Search for a 5-CT alternative. In vitro and in vivo evaluation of novel pharmacological tools: 3-(1-alkyl-1H-imidazol-5-yl)-1H-indole-5-carboxamides, low-basicity 5-HT7 receptor agonists” (Medchemcomm, 2018).
Blank lines part the entries; values can stand above or below the molecule they belong to. Calls of active or inactive are those of the source.

Legend:
[1] = target: T1, 5-hydroxytryptamine receptor 2A (Homo sapiens, UniProt P28223); experiment: Displacement of [3H]-ketanserin from recombinant human 5HT2A receptor expressed in CHOK1 cells measured after 1 hr by microbeta counting method; assay type: cell-based
Method in brief: (§1)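 Radioligand displacement on cloned human receptors stably expressed in HEK-293 cells, except 5-HT2A, which was expressed in CHO cells. Radioligands: [3H]-LSD for 5-HT6, [3H]-5-CT for 5-HT7, [3H]-ketanserin for 5-HT2A, [3H]-raclopride for D2.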

[2] = target: T2, 5-hydroxytryptamine receptor 6 (Homo sapiens, UniProt P50406); experiment: Displacement of [3H]-LSD from recombinant human 5HT6 receptor expressed in HEK293 cells measured after 1 hr by microbeta counting method; assay type: cell-based; method in brief: as §1
D(2) dopamine receptor = D(2) dopamine receptor (Homo sapiens, UniProt P14416); experiment: Displacement of [3H]-raclopride from recombinant human D2LR receptor expressed in HEK293 cells measured after 1 hr by microbeta counting method; assay type: cell-based; method in brief: as §1
Homo sapiens = species on record: Homo sapiens; experiment: Selectivity ratio of Ki for displacement of [3H]-8-OH-DPAT from recombinant human 5HT1A receptor expressed in HEK293 cell membranes to Ki for displacement of [3H]-5-CT from recombinant human 5HT7b receptor expressed in HEK293 cell membranes
[3] = Permeability of the compound by PAMPA; assay type: ADME; conditions: read-out: permeability
Method in brief: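 Passive permeability measured on a pre-coated PAMPA plate system. Concentrations were quantified against calibration curves made by capillary electrophoresis with diode-array detection. The permeability coefficient Pe is reported in 10^-6 cm s^-1 as mean ± SD of triplicates.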

P-glycoprotein (ABCB1) = P-glycoprotein (ABCB1) (Homo sapiens, UniProt P08183); experiment: Inhibition of recombinant human membrane bound Pgp assessed as basal ATP consumption at 100 uM after 40 mins by Pgp-Glo luminescence assay relative to control; parameters: scale not given: the % may be the effect or the level left; conditions: read-out: Activity
Method in brief: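 Pgp-Glo luminescence assay measuring Pgp ATP consumption. Compounds incubated with Pgp membranes at 100 μM for 40 min at 37 °C in triplicate. Na3VO4 (100 μM) used as reference inhibitor and verapamil (200 μM) as stimulator; basal activity taken as the vanadate-versus-untreated signal difference.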

[4] = Drug metabolism in human liver microsomes measured after 120 mins in presence of NADPH generating system by UPLC analysis; assay type: ADME, Microsome; conditions: microsomes, 2 h
Method in brief: (§2)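 Incubation with human, rat or mouse liver microsomes for 120 min at 37 °C with an NADPH regeneration system. Reaction mixtures analysed by UPLC for metabolites and % substrate metabolized.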

[5] = Drug metabolism in rat liver microsomes measured after 120 mins in presence of NADPH generating system by UPLC analysis; assay type: ADME, Microsome; conditions: liver microsomes, read-out: Drug metabolism; method in brief: as §2
[6] = Drug metabolism in mouse liver microsomes measured after 120 mins in presence of NADPH generating system by UPLC analysis; assay type: ADME, Microsome; conditions: read-out: Drug metabolism; method in brief: as §2
[7] = Retention time of the compound in mouse liver microsomes in presence of NADPH generating system by UPLC analysis; assay type: ADME, Microsome; method in brief: as §2
CYP3A4 = CYP3A4 (Homo sapiens, UniProt P08684); experiment: Inhibition of CYP3A4 (unknown origin) assessed as residual activity at 10 uM using beetle D-luciferin as substrate by CYP450-Glo assay relative to control; assay type: ADME; conditions: CYP3A4 enzyme (unknown origin), probe beetle D-luciferin, read-out: Activity
Method in brief: (§3)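 Luminescent P450-Glo assays for CYP3A4, CYP2D6 and CYP2C9 run per the kit protocol. Triplicate wells, final concentrations 0.01–25 μM, same across all three isoforms. Activity given as % of control.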

CYP2D6 = CYP2D6 (Homo sapiens, UniProt P10635); experiment: Inhibition of CYP2D6 (unknown origin) assessed as residual activity at 10 uM using beetle D-luciferin as substrate by CYP450-Glo assay relative to control; assay type: ADME; conditions: CYP2D6 enzyme (unknown origin), probe beetle D-luciferin, read-out: Activity; method in brief: as §3
CYP2C9 = CYP2C9 (Homo sapiens, UniProt P11712); experiment: Inhibition of CYP2C9 (unknown origin) assessed as residual activity at 25 uM using beetle D-luciferin as substrate by CYP450-Glo assay relative to control; assay type: ADME; conditions: CYP2C9 enzyme (unknown origin), probe beetle D-luciferin, read-out: Activity; method in brief: as §3
Cytochrome P450 3A4 = Cytochrome P450 3A4 (Homo sapiens, UniProt P08684); experiment: Inhibition of CYP3A4 (unknown origin) using beetle D-luciferin as substrate by CYP450-Glo assay; assay type: ADME
Cytochrome P450 2D6 = Cytochrome P450 2D6 (Homo sapiens, UniProt P10635); experiment: Inhibition of CYP2D6 (unknown origin) using beetle D-luciferin as substrate by CYP450-Glo assay; assay type: ADME
[8] = Hepatotoxicity against human HepG2 cells assessed as ATP level at 100 uM after 3 hrs by CellTiter-Glo luminescent cell viability assay relative to control; assay type: toxicity, cell-based; conditions: read-out: Activity
Method in brief: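 HepG2 cells exposed 3 h at 1, 10 and 100 μM. […] Run in quadruplicate; result given as % of control.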

[9] = Mutagenicity in Salmonella typhimurium TA100 assessed as revertant colonies at 10 uM by Ames test; assay type: toxicity; conditions: salmonella enterica subsp. enterica serovar typhimurium
Method in brief: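 Ames microplate fluctuation assay with S. typhimurium TA100 in 384-well format, run in triplicate. Medium control baseline defined as mean revertants in growth medium + 1% DMSO plus one SD. Positive wells counted; a 2-fold increase over baseline flagged as a mutagen alert.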

Mus musculus [10] = experiment: Reversal of MK-801-induced cognitive impairment in mouse assessed increase in novel object recognition at 1 mg/kg treated for 60 mins followed by MK-801 addition 30 mins prior to testing by novel object recognition test; assay type: functional, organism-based
Method in brief: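 Mice adapted to an open field for 10 min. Next day: MK-801 0.3 mg kg-1 i.p. given 30 min before training, with the test compound given 60 min before MK-801. Training (T1) used two identical objects; in the retention trial 1 h later one object was replaced by a novel one. Exploration of each object was scored over 5 min. Means ± SEM.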

[11] = Toxicity in albino Swiss mouse assessed as effect on body temperature at 1 to 15 mg/kg; assay type: organism-based; conditions: in vivo
Method in brief: (§4)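 Albino Swiss mice housed singly 24 h before test, dosed 1, 5 or 15 mg kg-1 60 min before test. Rectal temperature read to 0.1 °C at t = 0 (T1) and +15 min (T2) after transfer to a new cage. SIH taken as T2 − T1; T1 compared with vehicle for basal temperature effect. Groups of 8–10; one-way ANOVA with Dunnett's test.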

Mus musculus [12] = experiment: Anxiolytic-like activity in albino Swiss mouse assessed as reduction in stress-induced hyperthermia by measuring reduction in body temperature at 15 mg/kg administered 60 mins prior to testing measured for 15 mins; assay type: functional, organism-based; method in brief: as §4
HEK293 = experiment: Cytotoxicity against HEK293 cells assessed as reduction in cell viability at 1 uM after 72 hrs by MTS assay relative to control; conditions: human, hek293, 72 h
[13] = target: T3, 5-hydroxytryptamine receptor 1A (Homo sapiens, UniProt P08908); experiment: Displacement of [3H]-8-OH-DPAT from recombinant human 5HT1A receptor expressed in HEK293 cells measured after 1 hr by microbeta counting method; assay type: cell-based
T3 sequence (P08908 whole entry): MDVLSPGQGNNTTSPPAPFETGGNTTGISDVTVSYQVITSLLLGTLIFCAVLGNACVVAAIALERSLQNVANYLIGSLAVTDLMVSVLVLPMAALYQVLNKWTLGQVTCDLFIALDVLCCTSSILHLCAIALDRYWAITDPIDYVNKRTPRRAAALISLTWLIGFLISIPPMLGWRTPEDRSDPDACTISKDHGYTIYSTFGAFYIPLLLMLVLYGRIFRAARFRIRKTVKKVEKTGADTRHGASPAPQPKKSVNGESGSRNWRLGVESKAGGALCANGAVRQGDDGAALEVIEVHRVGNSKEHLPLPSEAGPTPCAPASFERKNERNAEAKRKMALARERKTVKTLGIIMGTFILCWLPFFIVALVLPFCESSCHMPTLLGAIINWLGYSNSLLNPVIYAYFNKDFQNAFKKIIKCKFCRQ
Method in brief: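 Cloned human 5-HT1A receptor stably expressed in HEK-293 cells; displacement of [3H]-8-OH-DPAT.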

[14] = target: 5-hydroxytryptamine receptor 7 (Homo sapiens, UniProt P34969); experiment: Displacement of [3H]-5-CT from recombinant human 5HT7b receptor expressed in HEK293 cells measured after 1 hr by microbeta counting method; assay type: cell-based; method in brief: as §1
[15] = target: T3, 5-hydroxytryptamine receptor 1A; experiment: Displacement of [3H]8-OH-DPAT from recombinant human 5-HT1A receptor after 60 mins by scintillation counting analysis
Method in brief: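 Radioligand displacement at cloned human 5-HT1A receptor stably expressed in HEK-293 cells, with [3H]-8-OH-DPAT as the radioligand.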

[16] = target: T1, 5-hydroxytryptamine receptor 2A; experiment: Displacement of [3H]ketanserin from recombinant human 5-HT2A receptor after 60 mins by scintillation counting analysis
Method in brief: (§5)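 Cloned human 5-HT2A receptor stably expressed in CHO cells; displacement of [3H]-ketanserin.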

[17] = target: T2, 5-hydroxytryptamine receptor 6; experiment: Displacement of [3H]LSD from human recombinant 5-HT6 receptor after 120 mins by scintillation counting analysis
Method in brief: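 Cloned human 5-HT6 receptor stably expressed in HEK-293 cells; displacement of [3H]-LSD.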

[18] = target: T1, 5-hydroxytryptamine receptor 2A; experiment: Displacement of [3H]ketanserin from recombinant human 5-HT2A receptor expressed in cell membrane after 1.5 hrs by scintillation counting analysis; assay type: cell membranes; method in brief: as §5
[19] = target: 5-hydroxytryptamine receptor 5A (Homo sapiens, UniProt P47898); experiment: Displacement of [3H]LSD from human recombinant 5-HT5A receptor expressed in cell membrane after 1.5 hrs by scintillation counting analysis; assay type: cell membranes

T1 sequence (P28223 whole entry): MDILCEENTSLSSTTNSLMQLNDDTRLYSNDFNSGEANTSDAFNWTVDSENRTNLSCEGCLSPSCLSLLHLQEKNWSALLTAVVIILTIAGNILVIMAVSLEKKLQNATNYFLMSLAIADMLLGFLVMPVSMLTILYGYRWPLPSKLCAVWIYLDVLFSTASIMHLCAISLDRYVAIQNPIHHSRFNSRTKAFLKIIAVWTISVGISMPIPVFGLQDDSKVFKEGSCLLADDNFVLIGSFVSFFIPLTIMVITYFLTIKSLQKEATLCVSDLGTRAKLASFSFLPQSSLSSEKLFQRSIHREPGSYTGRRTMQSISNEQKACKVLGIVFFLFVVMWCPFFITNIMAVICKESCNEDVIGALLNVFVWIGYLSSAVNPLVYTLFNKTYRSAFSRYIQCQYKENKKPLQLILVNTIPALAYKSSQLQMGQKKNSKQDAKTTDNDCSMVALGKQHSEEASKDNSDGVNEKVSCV
T2 sequence (P50406 whole entry): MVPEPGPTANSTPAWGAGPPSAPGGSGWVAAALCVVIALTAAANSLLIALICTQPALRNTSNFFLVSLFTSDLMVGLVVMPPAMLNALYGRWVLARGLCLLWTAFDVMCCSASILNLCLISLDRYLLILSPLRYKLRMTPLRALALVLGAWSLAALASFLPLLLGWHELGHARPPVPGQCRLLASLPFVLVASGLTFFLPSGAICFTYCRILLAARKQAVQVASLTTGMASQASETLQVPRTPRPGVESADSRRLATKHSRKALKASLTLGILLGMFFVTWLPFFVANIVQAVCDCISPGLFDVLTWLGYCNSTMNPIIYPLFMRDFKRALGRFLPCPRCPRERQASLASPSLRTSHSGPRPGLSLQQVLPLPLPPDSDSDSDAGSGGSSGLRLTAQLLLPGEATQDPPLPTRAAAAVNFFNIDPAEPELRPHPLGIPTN
D(2) dopamine receptor, sequence (P14416 whole entry): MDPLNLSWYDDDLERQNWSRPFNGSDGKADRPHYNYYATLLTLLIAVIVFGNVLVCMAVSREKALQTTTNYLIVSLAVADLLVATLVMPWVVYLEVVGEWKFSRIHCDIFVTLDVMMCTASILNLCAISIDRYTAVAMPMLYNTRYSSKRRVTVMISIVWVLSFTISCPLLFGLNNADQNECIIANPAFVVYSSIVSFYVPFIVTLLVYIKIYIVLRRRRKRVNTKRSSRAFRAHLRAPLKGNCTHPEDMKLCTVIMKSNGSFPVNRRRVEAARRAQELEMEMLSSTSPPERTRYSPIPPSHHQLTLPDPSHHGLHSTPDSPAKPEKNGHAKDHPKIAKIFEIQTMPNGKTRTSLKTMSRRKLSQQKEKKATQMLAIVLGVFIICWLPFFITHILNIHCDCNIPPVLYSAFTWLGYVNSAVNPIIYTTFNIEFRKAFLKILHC
5-hydroxytryptamine receptor 7, sequence (P34969 whole entry): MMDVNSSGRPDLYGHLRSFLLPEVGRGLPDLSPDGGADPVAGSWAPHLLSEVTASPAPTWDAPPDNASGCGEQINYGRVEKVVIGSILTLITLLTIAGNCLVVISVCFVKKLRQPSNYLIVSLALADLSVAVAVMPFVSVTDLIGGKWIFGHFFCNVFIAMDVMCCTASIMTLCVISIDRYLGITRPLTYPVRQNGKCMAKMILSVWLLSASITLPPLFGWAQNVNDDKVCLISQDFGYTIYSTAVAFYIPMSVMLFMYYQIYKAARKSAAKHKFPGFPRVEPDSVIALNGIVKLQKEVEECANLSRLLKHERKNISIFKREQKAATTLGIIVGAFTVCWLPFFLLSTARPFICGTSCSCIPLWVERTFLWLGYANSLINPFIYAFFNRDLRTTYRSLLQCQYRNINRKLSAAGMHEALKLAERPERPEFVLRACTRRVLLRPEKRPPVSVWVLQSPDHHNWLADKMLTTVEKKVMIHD
CYP2C9, sequence (P11712 whole entry): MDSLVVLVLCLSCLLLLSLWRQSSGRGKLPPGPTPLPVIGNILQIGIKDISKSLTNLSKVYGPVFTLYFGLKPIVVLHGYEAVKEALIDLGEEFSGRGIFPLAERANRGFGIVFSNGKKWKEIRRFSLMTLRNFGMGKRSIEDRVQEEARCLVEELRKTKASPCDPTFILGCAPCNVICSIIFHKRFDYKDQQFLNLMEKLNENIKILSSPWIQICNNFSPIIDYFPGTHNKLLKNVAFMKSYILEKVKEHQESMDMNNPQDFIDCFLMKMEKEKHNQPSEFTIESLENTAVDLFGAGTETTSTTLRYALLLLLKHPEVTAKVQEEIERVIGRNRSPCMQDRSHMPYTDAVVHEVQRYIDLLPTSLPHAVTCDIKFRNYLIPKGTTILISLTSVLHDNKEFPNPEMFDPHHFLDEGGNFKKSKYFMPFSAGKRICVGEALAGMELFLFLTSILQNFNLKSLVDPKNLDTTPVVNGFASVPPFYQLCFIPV
CYP3A4, sequence (P08684 whole entry, canonical isoform): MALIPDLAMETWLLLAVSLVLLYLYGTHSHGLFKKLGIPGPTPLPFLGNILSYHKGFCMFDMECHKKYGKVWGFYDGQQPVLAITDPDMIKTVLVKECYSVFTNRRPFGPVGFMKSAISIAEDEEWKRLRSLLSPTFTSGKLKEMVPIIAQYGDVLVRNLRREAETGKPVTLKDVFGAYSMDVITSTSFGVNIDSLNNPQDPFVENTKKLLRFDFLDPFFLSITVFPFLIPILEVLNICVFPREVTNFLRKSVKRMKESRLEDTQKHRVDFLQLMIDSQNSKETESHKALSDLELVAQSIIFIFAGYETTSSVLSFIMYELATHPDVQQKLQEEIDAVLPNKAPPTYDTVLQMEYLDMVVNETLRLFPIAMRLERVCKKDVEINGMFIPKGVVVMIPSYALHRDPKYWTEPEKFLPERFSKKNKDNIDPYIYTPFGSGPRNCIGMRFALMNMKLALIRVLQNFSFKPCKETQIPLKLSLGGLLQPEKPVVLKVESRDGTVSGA
Cytochrome P450 3A4, sequence (P08684 whole entry): as the sequence (P08684 whole entry, canonical isoform) above
Cytochrome P450 2D6, sequence (P10635 whole entry): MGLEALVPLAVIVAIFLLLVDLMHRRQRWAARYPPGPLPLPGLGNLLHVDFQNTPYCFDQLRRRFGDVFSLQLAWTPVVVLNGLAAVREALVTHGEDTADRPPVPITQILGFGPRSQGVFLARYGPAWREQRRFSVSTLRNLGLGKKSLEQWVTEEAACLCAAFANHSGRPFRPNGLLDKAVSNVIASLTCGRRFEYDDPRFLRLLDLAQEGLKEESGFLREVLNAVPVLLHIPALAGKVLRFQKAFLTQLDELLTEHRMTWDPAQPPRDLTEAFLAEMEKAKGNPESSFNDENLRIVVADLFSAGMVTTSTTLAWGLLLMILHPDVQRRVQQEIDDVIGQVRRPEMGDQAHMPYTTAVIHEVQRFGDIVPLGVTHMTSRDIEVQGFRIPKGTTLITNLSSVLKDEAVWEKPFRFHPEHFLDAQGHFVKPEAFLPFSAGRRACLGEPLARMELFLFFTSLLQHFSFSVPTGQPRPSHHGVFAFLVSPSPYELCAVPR
CYP2D6, sequence (P10635 whole entry): as above
P-glycoprotein (ABCB1), sequence (P08183 whole entry): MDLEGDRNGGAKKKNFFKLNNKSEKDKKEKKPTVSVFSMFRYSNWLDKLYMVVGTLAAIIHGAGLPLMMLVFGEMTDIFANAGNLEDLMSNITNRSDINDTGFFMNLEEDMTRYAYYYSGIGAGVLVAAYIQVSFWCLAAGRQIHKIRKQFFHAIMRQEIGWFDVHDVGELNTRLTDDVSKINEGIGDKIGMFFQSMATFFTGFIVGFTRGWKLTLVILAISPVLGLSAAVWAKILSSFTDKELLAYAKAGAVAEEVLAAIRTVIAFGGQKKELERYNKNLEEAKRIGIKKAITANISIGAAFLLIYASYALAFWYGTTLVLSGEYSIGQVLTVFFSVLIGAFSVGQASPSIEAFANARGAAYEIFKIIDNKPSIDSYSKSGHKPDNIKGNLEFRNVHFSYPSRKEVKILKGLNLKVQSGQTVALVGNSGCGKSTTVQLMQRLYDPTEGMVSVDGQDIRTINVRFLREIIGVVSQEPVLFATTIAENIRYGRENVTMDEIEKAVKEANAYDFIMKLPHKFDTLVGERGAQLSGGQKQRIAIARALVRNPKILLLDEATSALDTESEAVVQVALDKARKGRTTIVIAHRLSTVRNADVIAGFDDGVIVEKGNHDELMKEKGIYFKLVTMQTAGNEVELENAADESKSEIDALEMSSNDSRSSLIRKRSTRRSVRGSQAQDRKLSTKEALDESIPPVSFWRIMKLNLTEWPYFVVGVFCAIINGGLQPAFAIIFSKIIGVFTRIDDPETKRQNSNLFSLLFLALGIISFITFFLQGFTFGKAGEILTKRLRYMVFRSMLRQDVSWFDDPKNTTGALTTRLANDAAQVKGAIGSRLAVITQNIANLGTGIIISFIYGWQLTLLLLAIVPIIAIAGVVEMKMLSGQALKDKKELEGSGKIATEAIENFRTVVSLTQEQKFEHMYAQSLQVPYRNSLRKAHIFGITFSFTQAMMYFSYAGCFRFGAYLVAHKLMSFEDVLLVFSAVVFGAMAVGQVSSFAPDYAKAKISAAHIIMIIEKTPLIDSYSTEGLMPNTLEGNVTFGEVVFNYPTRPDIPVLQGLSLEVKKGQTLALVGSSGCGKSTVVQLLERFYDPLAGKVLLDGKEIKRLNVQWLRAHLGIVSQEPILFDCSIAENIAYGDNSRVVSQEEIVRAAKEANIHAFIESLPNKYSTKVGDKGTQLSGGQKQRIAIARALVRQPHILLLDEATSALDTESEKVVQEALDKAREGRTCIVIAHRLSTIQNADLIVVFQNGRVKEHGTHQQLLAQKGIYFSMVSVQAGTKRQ

Ki [1]: > 10000 nM | Ki [2]: > 10000 nM | Ki (D(2) dopamine receptor): > 10000 nM | Papp [3]: 2.78 ×10⁻⁶ cm/s | activity at 40 min, 100 µM (P-glycoprotein (ABCB1)): 19.3% | Drug metabolism [4]: Metabolite_Notdetected | metabolised at 2 h [5]: 7% | metabolised at 2 h [6]: 14% | Retention_time [7]: 1.6 min | activity at 10 µM (CYP3A4): 2.9% | activity at 10 µM (CYP2D6): 43.4% | activity at 25 µM (CYP2C9): 104% | IC50 (Cytochrome P450 3A4): 310 nM | IC50 (Cytochrome P450 2D6): 7470 nM
Compound: CCn1cncc1-c1c[nH]c2ccc(C(N)=O)cc12
Ratio Ki (Homo sapiens): 25 | viability at 3 h, 100 µM [8]: 102% | Activity [9]: 5.6 | Activity (Mus musculus [10]): Active | Activity [11]: Non-Toxic | Activity (Mus musculus [12]): Active

Compound: N#CC(C#N)=NNc1cccc(Cl)c1 [CARBONYL CYANIDE M-CHLOROPHENYLHYDRAZONE]
Activity (HEK293): 40%

Compound: CCn1cncc1-c1c[nH]c2ccc(C(=O)OC)cc12
Ki [13]: > 10000 nM | Ki [1]: > 10000 nM | Ki [2]: 6060 nM | Ki [14]: 161 nM | Ki (D(2) dopamine receptor): > 10000 nM

Compound: Cc1nn(C)c(C)c1-c1cccc(CCN(C)C)c1
Ki [15]: 700 nM | Ki [16]: > 1000 nM | Ki [17]: > 1000 nM

Ki [18]: 626 nM | Ki [19]: 178 nM
Compound: N#Cc1ccc(CNC(=O)CCCCCN2CCN(c3ccccc3-c3ccccc3)CC2)cc1
